Drawing on ChEMBL document CHEMBL1221371, “Norterpenoids and related peroxides from the formosan marine sponge Negombata corticata” (J Nat Prod, 2010), this text covers IC50 for ten compounds.

The subject of assay [1] is MDA-MB-231. The assay is described as follows: Cytotoxicity against human MDA-MB-231 cells by MTT assay. Type of assay: functional, cell-based. The method in brief:
(§1)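 Human cancer cell lines were obtained from ATCC. Viability was read colorimetrically by MTT reduction, with doxorubicin as the positive control. IC50 values were derived in µM.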

Assay [2] deals with HepG2. Briefly: Cytotoxicity against human HepG2 cells by MTT assay. Type of assay: functional, cell-based. The method in brief: as §1
Background: Tetrazolium dyes change colour on reduction, which living cells bring about.

Assay [3] has as its system A549. The assay is described as follows: Cytotoxicity against human A549 cells by MTT assay. Type of assay: functional, cell-based. In outline: as §1
A short description of assay [4]: Cytotoxicity against human Hep3B cells by MTT assay. Type of assay: functional, cell-based, Hep 3B2. In outline:
as §1

Assay [5] relates to MCF7. The assay is described as follows: Cytotoxicity against human MCF7 cells by MTT assay. Type of assay: functional, cell-based. The method in brief: as §1

As usually defined, the IC50 is the point on the concentration scale where inhibition reaches its midpoint. Read a low IC50 as greater potency in that assay. For `C=C1CCCC(C)(C)C1CC[C@@]1(C)CC[C@H]([C@@H](C)C(=O)O)OO1` (stereo partly drawn) [NAPAPUIN B], the IC50 is 0.3 µM in assay [1]; 0.9 µM in assay [2]; 0.6 µM in assay [3]; 41.3 µM in assay [4]; 5.9 µM in assay [5].

Consider `C=C1CCCC(C)(C)C1CC[C@]1(C)CCC(=O)O1` (stereo partly drawn) [NEGOMBATOLACTONE], for which the IC50 in assay [1], in assay [2], in assay [3], in assay [4] and in assay [5] was greater than 50 µM throughout.

On to `C[C@@H](C(=O)O)[C@H]1CC[C@@](C)(C/C=C/C2(C)CCC(=O)O2)OO1` (stereo partly drawn) [NEGOMBATOPEROXIDE C/D], for which the 50% inhibitory concentration (IC50) in assay [1], in assay [2], in assay [3], in assay [4] and in assay [5] was greater than 50 µM throughout.

As to `COc1cccc2c1C(=O)c1c(O)c3c(c(O)c1C2=O)C[C@@](O)(C(=O)CO)C[C@@H]3O[C@H]1C[C@H](N)[C@H](O)[C@H](C)O1` [DOXORUBICIN], the values for the half-inhibitory concentration (IC50) in assay [1], in assay [2] and in assay [4] were 0.24 µM, 0.19 µM and 0.14 µM, respectively.

As for `COC(=O)[C@@H](C)[C@@H]1CC[C@](C)(CCC(=O)C(C)(C)CCCC(C)=O)OO1` [DIACARPEROXIDE B], the IC50 in assay [1], in assay [2], in assay [3], in assay [4] and in assay [5] was 11.9 µM in each case.

As to `C/C(=C\CC[C@]1(C)CC[C@H]([C@@H](C)C(=O)O)OO1)CCC12OC1(C)CCCC2(C)C` (stereo partly drawn) [NEGOMBATOPEROXIDE A], the concentration for half-maximal inhibition (IC50) in assay [1], in assay [2], in assay [3], in assay [4] and in assay [5] was greater than 50 µM each time.

For the compound `C=C1CCCC(C)(C)C1CC[C@@](C)(O)CC[C@@H](O)[C@@H](C)C(=O)OC` (stereo partly drawn) [NEGOMBATODIOL], the IC50 in assay [1], in assay [2], in assay [3], in assay [4] and in assay [5] was greater than 50 µM in each case.

As for `C=C1CCCC(C)(C)C1CC[C@]1(C)CC[C@H]([C@@H](C)C(=O)OC)OO1` (stereo partly drawn) [NUAPAPUIN B], the IC50 came to 3.5 µM in assay [1]; 2.9 µM in assay [2]; 5.38 µM in assay [3]; 23.7 µM in assay [4]; 38.5 µM in assay [5].

Turning to `CC(=O)/C=C/C[C@]1(C)CC[C@H]([C@@H](C)C(=O)O)OO1` [NEGOMBATOPEROXIDE B], the half-maximal inhibitory concentration (IC50) in assay [1], in assay [2], in assay [3], in assay [4] and in assay [5] was greater than 50 µM in each case.

For the compound `CC(=O)CCCC(C)(C)C(=O)CCC(C)=O`, the IC50 in assay [1], in assay [2], in assay [3], in assay [4] and in assay [5] was greater than 50 µM each time.
